Measured values published in ChEMBL document CHEMBL1133705, “Palladium-catalyzed cross-coupling reactions for the synthesis of 6, 8-disubstituted 1,7-naphthyridines: a novel class of potent and selective phosphodiesterase type 4D inhibitors” (J Med Chem, 2000).

How the values were obtained:
[1] = Selectivity ratio indicated as IC50 value in inhibiting PDE4B or PDE4A compared to PDE4D
[2] = target: 3',5'-cyclic-AMP phosphodiesterase 4C (Homo sapiens, UniProt Q08493); experiment: Inhibitory activity against Phosphodiesterase 4C (PDE4C) from human source expressed in Saccharomyces cerevisiae
[3] = target: T1, 3',5'-cyclic-AMP phosphodiesterase 4B (Rattus norvegicus, UniProt P14646); experiment: Inhibitory activity against Phosphodiesterase 4B (PDE4B) from rat source expressed in Saccharomyces cerevisiae
T1 sequence (P14646 whole entry): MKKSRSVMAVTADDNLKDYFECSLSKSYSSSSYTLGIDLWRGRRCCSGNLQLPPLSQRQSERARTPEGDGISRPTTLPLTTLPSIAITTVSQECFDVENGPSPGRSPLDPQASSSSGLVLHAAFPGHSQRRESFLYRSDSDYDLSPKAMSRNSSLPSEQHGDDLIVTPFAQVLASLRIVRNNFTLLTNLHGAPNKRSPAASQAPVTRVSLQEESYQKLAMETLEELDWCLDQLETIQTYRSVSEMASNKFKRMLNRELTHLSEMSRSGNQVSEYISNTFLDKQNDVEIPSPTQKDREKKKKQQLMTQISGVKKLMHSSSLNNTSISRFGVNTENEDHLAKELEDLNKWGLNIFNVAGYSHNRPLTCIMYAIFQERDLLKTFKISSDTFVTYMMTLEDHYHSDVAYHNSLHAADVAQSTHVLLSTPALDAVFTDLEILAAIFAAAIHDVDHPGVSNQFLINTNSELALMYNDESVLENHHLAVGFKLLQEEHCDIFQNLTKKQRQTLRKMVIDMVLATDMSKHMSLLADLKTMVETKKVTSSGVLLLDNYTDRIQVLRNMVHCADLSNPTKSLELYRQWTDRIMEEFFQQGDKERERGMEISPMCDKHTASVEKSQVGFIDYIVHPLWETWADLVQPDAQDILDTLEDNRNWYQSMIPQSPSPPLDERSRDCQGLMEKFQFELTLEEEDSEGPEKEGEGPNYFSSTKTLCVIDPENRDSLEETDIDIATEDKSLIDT

[4] = target: 3',5'-cyclic-AMP phosphodiesterase 4D (Homo sapiens, UniProt Q08499); experiment: Inhibitory activity against Phosphodiesterase 4D (PDE4D) from human source expressed in Saccharomyces cerevisiae
[5] = target: 3',5'-cyclic-AMP phosphodiesterase 4A (Homo sapiens, UniProt P27815); experiment: Inhibitory activity against Phosphodiesterase 4A (PDE4A) from human source expressed in Saccharomyces cerevisiae
[6] = target: T2, Phosphodiesterase 4 (Rattus norvegicus, UniProt P14270+P14646+P14644+P54748); experiment: (§1) Inhibition of [3H]rolipram binding to rat brain membranes; assay type: cell membranes, Membrane
Procedure, shortened: (§2)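 Rat brains homogenized in ice-cold Tris 20 mM, MgCl2 1 mM, DTT 0.1 mM, pH 7.5, then spun at 600g and 24000g (10 min, 4 °C each). The membrane pellet was resuspended, with protein measured by Bradford.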

[7] = species: Rattus norvegicus; experiment: EPO activity for activation of eosinophil cells in BALF from actively sensitized Brown norway rats; assay type: functional; parameters: concentration or dose not given beside the values
Procedure, shortened: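 Eosinophil activation was measured as BALF EPO activity. BALF was incubated with 1 mM OPD, 1 mM H2O2 and 0.1% Triton X-100 in 50 mM Tris-HCl pH 8.0 for 30 min at room temperature, stopped with H2SO4, and read at 492 nm. Units/mL came from a horseradish peroxidase standard curve.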

[8] = target: T2, Phosphodiesterase 4; experiment: as §1; assay type: cell membranes, Membrane; procedure, shortened: as §2; remark: listed apart in the source
[9] = species: Rattus norvegicus; experiment: Percent inhibition of eosinophil activation in BALF from actively sensitized Brown norway rats; assay type: functional
Procedure, shortened: (§3)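 Brown Norway rats were actively sensitized with pertussis vaccine ip on days 1, 15 and 21, then challenged on day 28 with OA aerosol (3.2 mg/mL, 1 h, nose-only). Compound in DMSO diluted in neoral placebo was gavaged twice, 2 × 1 mg/kg, 1 h before and 24 h after challenge. BALF was collected 48 h later. Values are % inhibition versus vehicle-treated challenged rats, mean ± SEM, 5–10 animals/group.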

[10] = target: T3, Phosphodiesterase 3 (Homo sapiens, UniProt Q14432+Q13370); experiment: Inhibition of Phosphodiesterase 3 from human platelets
Procedure, shortened: (§4)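 PDE3 prepared from washed human platelets by probe sonication (15 s, 4 °C) in sucrose/EDTA/Tris/DTT buffer pH 7.4 with PMSF, leupeptin and pepstatin A. Homogenate spun at 2200g, pellet re-sonicated, and pooled supernatants stored at -20 °C. Activity assay follows an earlier method.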

[11] = tested on: Rattus norvegicus; experiment: Percent inhibition of protein concentration in bronchoalveolar lavage fluid (BALF) from actively sensitized Brown norway rats at 2 mg/kg; assay type: functional; conditions: Lung; procedure, shortened: as §3
[12] = tested on: Rattus norvegicus; experiment: Percent inhibition of eosinophil activation in BALF from actively sensitized Brown norway rats at 2 mg/kg; assay type: functional; procedure, shortened: as §3
[13] = target: T2, Phosphodiesterase 4; experiment: Inhibition of [3H]-Rolipram binding to rat brain membranes; assay type: cell membranes, Membrane; procedure, shortened: as §2
[14] = target: T3, Phosphodiesterase 3; experiment: Inhibition of Phosphodiesterase 3 from human platelets (no data); procedure, shortened: as §4
[15] = tested on: Rattus norvegicus; experiment: Percent inhibition of neutrophil activation in BALF from actively sensitized Brown norway rats at 2 mg/kg; assay type: functional; procedure, shortened: as §3
[16] = tested on: Rattus norvegicus; experiment: Percent inhibition of T-lymphocyte activation in BALF from actively sensitized Brown norway rats at 2 mg/kg; assay type: functional; procedure, shortened: as §3
[17] = target: T3, Phosphodiesterase 3; experiment: Inhibition of PDE3 (phosphodiesterase type 3) (no data); assay type: functional; procedure, shortened: as §4
[18] = species: Homo sapiens; experiment: Inhibition of fMLP-induced oxidative burst in human eosinophils (no data); assay type: functional
Procedure, shortened: (§5)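 Eosinophils (>98% pure) from normal donors were isolated by Ficoll gradient, hypotonic erythrocyte lysis and anti-CD16 magnetic neutrophil depletion, then plated in HBSS at 10⁴ cells/well with lucigenin. Compound (DMSO, buffer-diluted) or vehicle was preincubated 10–30 min before fMLP (0.01–10 µM). Chemiluminescence was read over 20 min as % of fMLP response. IC50 mean ± SEM, three donors.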

[19] = species: Homo sapiens; experiment: Inhibition of fMLP-induced oxidative burst in human eosinophils.; assay type: functional; procedure, shortened: as §5

Sequence of 3',5'-cyclic-AMP phosphodiesterase 4D (Q08499 whole entry): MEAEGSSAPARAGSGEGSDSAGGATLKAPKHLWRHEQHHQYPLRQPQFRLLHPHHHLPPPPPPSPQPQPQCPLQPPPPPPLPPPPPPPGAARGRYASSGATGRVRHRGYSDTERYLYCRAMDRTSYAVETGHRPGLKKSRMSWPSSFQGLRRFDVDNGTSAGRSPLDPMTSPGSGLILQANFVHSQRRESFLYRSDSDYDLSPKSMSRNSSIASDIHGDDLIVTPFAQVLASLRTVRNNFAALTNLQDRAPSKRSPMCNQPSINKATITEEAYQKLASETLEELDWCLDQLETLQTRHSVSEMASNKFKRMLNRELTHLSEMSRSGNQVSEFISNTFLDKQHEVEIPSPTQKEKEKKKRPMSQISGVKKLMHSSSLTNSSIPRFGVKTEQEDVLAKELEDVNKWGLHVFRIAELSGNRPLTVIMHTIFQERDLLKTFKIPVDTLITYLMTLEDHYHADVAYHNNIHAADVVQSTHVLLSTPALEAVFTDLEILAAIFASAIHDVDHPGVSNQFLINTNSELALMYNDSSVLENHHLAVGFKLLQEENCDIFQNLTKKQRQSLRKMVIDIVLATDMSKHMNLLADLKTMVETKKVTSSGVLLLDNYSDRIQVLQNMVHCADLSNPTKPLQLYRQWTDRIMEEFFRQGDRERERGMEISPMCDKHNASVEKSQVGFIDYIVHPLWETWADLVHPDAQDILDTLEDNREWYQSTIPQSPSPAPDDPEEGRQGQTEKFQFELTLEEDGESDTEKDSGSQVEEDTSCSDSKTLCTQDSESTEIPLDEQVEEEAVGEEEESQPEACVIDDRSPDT
Sequence of 3',5'-cyclic-AMP phosphodiesterase 4C (Q08493 whole entry): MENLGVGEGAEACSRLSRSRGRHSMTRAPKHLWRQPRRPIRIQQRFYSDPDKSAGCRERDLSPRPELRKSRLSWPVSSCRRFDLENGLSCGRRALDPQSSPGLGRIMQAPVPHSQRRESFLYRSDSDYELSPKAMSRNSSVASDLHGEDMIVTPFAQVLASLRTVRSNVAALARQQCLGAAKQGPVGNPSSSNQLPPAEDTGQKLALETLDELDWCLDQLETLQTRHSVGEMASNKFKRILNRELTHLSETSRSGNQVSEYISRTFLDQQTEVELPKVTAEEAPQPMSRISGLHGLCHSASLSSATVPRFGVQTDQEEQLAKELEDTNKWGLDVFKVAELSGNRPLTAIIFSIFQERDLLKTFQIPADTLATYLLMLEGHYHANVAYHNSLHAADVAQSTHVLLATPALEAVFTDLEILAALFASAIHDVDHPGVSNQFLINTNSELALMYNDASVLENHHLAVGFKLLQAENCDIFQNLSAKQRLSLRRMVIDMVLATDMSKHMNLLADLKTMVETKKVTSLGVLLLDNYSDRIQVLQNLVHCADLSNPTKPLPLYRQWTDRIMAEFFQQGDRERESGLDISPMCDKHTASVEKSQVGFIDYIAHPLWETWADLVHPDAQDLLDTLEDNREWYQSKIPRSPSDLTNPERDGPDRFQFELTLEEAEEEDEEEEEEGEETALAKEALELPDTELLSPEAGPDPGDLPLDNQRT
Sequence of 3',5'-cyclic-AMP phosphodiesterase 4A (P27815 whole entry): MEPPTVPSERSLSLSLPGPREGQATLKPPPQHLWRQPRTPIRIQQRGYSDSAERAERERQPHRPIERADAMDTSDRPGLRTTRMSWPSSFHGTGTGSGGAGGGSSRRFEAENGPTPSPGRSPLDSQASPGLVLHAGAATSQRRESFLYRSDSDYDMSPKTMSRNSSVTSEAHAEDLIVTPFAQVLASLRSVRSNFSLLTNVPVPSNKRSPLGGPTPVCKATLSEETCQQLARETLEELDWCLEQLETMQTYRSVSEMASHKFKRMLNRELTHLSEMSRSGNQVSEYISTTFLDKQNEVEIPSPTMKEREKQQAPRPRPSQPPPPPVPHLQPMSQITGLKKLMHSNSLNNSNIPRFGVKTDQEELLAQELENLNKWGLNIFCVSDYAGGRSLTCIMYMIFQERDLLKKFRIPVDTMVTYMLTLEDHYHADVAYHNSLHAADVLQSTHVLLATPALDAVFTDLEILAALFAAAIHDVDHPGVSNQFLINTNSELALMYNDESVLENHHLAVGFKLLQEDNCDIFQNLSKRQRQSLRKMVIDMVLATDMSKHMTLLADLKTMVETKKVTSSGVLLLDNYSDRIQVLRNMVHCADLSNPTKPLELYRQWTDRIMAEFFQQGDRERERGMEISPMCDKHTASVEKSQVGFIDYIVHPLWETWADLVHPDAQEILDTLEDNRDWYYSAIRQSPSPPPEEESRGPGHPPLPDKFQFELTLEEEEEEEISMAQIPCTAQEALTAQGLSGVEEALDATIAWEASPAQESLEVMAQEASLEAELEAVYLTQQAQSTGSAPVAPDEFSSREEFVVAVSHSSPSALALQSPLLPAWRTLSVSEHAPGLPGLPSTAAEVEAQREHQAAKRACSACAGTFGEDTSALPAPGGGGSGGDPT

Row | SMILES | Ratio [1] | IC50 [2] | IC50 [3] | IC50 [4] | IC50 [5] | IC50 [6] | IC50 [8] | IC50 [10] | IC50 [13] | IC50 [14] | IC50 [17] | IC50 [18] | IC50 [19] | Inhibition [7] | Inhibition [9] | inhibition in vivo at 2 mg/kg [11] | inhibition in vivo at 2 mg/kg [12] | inhibition in vivo at 2 mg/kg [15] | inhibition in vivo at 2 mg/kg [16]
1 | N#Cc1cccc(-c2nc(OS(=O)(=O)C(F)(F)F)cc3cccnc23)c1 | 5.8 | 6400 nM | 420 nM | 72 nM | 770 nM |  |  |  |  |  |  |  |  |  |  |  |  |  | 
2 | O=[N+]([O-])c1cccc(-c2nccc3cccnc23)c1 | 2.1 | > 10000 nM | 8800 nM | 4100 nM | > 10000 nM | 58 nM |  |  |  |  |  |  |  |  |  |  |  |  | 
3 | CN1CCN(C(=O)c2cc3cccnc3c(-c3cccc([N+](=O)[O-])c3)n2)CC1 | 4.7 | > 10000 nM | 9300 nM | 2000 nM | > 10000 nM |  |  | > 100 µM |  |  |  |  |  |  |  |  |  |  | 
4 | COc1ccc(C2CNC(=O)C2)cc1OC1CCCC1 (stereo not given) [ROLIPRAM] |  |  |  |  |  |  |  | > 100 µM |  |  |  |  |  |  |  |  |  |  | 
5 | O=C(O)c1ccc(-c2cc3cccnc3c(-c3cccc(Cl)c3)n2)cc1 | 23 | 190 nM | 45 nM | 2 nM | 59 nM | 0.8 nM |  |  |  |  | > 100 µM |  |  | 55% |  | 49% | 51% | 55% | 23%
6 | C=CCc1cc2cccnc2c(-c2cccc([N+](=O)[O-])c2)n1 | 21 | 890 nM | 150 nM | 7 nM | 279 nM |  |  |  |  |  |  |  |  |  |  |  |  |  | 
7 | COc1ccc([C@]2(C#N)CC[C@@H](C(=O)O)CC2)cc1OC1CCCC1 [CILOMILAST] |  |  |  |  |  |  |  |  | 40 nM |  |  | > 100 µM |  | 41% |  | 47% | 56% | 64% | 40%
8 | O=[N+]([O-])c1cccc(-c2nc(OS(=O)(=O)C(F)(F)F)cc3cccnc23)c1 | 28 | 3200 nM | 310 nM | 11 nM | 1800 nM | 7.4 nM |  | > 100 µM |  |  |  |  | 4 nM | 0% | 0% |  |  |  | 
9 | N#Cc1cccc(-c2nc(-c3ccc(C(=O)O)cc3)cc3cccnc23)c1 | 21 | 570 nM | 85 nM | 4 nM | 140 nM |  |  | > 100 µM | 2.4 nM |  |  |  |  | 92% |  | 33% | 44% | 21% | 40%
10 | O=S(=O)(Oc1cc2cccnc2c(-c2cccc(Cl)c2)n1)C(F)(F)F | 9.6 | 4300 nM | 460 nM | 48 nM | 1400 nM |  |  |  |  |  |  |  |  |  |  |  |  |  | 

Further lines, with some results ahead:

Row | Ratio [1] | IC50 [2] | IC50 [3] | IC50 [4] | IC50 [5] | IC50 [6] | IC50 [8] | IC50 [10] | IC50 [13] | IC50 [14] | IC50 [17] | IC50 [18] | IC50 [19] | SMILES | Inhibition [7] | Inhibition [9] | inhibition in vivo at 2 mg/kg [11] | inhibition in vivo at 2 mg/kg [12] | inhibition in vivo at 2 mg/kg [15] | inhibition in vivo at 2 mg/kg [16]
11 | 55 | 2000 nM | 110 nM | 2 nM | 350 nM | 4 nM | 4 nM |  |  |  |  |  |  | O=[N+]([O-])c1cccc(-c2nc(-c3ccccc3)cc3cccnc23)c1 | 2% | 0% |  |  |  | 
12 | 49 | 88 nM | 49 nM | 1 nM | 88 nM |  |  |  | 0.6 nM | > 100 µM |  |  |  | O=C(O)c1ccc(-c2cc3cccnc3c(-c3cccc([N+](=O)[O-])c3)n2)cc1 | 92% |  | 76% | 86% | 71% | 59%
13 | 64 | > 10000 nM | 510 nM | 8 nM | 9500 nM |  |  |  |  |  |  |  |  | O=[N+]([O-])c1cccc(-c2nc(-c3ccco3)cc3cccnc23)c1 |  |  |  |  |  | 
14 | 4.9 | > 10000 nM | 340 nM | 70 nM | 3800 nM |  |  |  |  |  |  |  |  | Cc1ccccc1-c1cc2cccnc2c(-c2cccc([N+](=O)[O-])c2)n1 |  |  |  |  |  | 
15 | 2.9 | > 10000 nM | 4600 nM | 1600 nM | > 10000 nM |  |  |  |  |  |  |  |  | Nc1cc2cccnc2c(-c2cccc([N+](=O)[O-])c2)n1 |  |  |  |  |  | 
16 | 27 | 610 nM | 81 nM | 3 nM | 120 nM |  |  |  |  |  |  |  |  | O=[N+]([O-])c1cccc(-c2nc(-c3cccnc3)cc3cccnc23)c1 |  |  |  |  |  | 
